Test results reported in ChEMBL document CHEMBL4689842, “EUbOPEN Chemogenomics Library wave 1” (2021).

System: U2OS
Assay: Multiplex assay against U2OS
Type: toxicity, cell-based
Conditions: human
In short: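 Cells were classed with CellPathfinder machine-learning gating, first as Hoechst high-intensity objects or normal cells, then (normal cells) as healthy, pyknosed or fragmented nuclei, and finally (pyknosed cells) as mitotic or apoptotic. Staining of live cells at seeding used Hoechst33342, BioTracker Green Microtubule Cytoskeleton Dye, MitoTracker Red and Annexin V Alexa Fluor 680, with imaging on a CQ1 microscope at 37°C and 5% CO2 after compound addition. Tubulin, mitochondrial-mass and membrane-permeability phenotypes are per cents of healthy-nucleus cells.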

[1] = 12 h, 1 µM, compound concentration 1 uM, replicate 1
[2] = 12 h, 1 µM, compound concentration 1 uM, replicate 2
[3] = 12 h, 10 µM, compound concentration 10 uM, replicate 1
[4] = 12 h, 10 µM, compound concentration 10 uM, replicate 2
[5] = 24 h, 1 µM, compound concentration 1 uM, replicate 1
[6] = 24 h, 1 µM, compound concentration 1 uM, replicate 2
[7] = 24 h, 10 µM, compound concentration 10 uM, replicate 1
[8] = 24 h, 10 µM, compound concentration 10 uM, replicate 2
[9] = 48 h, 1 µM, compound concentration 1 uM, replicate 1
[10] = 48 h, 1 µM, compound concentration 1 uM, replicate 2
[11] = 48 h, 10 µM, compound concentration 10 uM, replicate 1
[12] = 48 h, 10 µM, compound concentration 10 uM, replicate 2

CCCc1cc(C)[nH]c(=O)c1CNC(=O)c1cc(-c2ccc(N3CCN(C(C)C)CC3)nc2)cc2c1cnn2C(C)C
Population Apoptotic (%) [1]: 64%
Population Fragmented Nuclei (%) [1]: 21%
Population Healthy Nuclei (%) [1]: 53%
Population Hoechst High Intensity Objects (%) [1]: 15%
Population Membrane Permeable-Phenotype (%) [1]: 13%
Population Mitochondria Different-Phenotype (%) [1]: 81%
Population Mitotic Cells (%) [1]: 35%
Population Normal (%) [1]: 84%
Population Pyknosed Nuclei (%) [1]: 24%
Population Tubulin-Different-Phenotype (%) [1]: 81%
Total Cell Count [1]: 124
Population Apoptotic (%) [2]: 20%
Population Fragmented Nuclei (%) [2]: 19%
Population Healthy Nuclei (%) [2]: 70%
Population Hoechst High Intensity Objects (%) [2]: 10%
Population Membrane Permeable-Phenotype (%) [2]: 8%
Population Mitochondria Different-Phenotype (%) [2]: 91%
Population Mitotic Cells (%) [2]: 80%
Population Normal (%) [2]: 89%
Population Pyknosed Nuclei (%) [2]: 9%
Population Tubulin-Different-Phenotype (%) [2]: 94%
Total Cell Count [2]: 56
Population Apoptotic (%) [3]: 70%
Population Fragmented Nuclei (%) [3]: 24%
Population Healthy Nuclei (%) [3]: 49%
Population Hoechst High Intensity Objects (%) [3]: 8%
Population Membrane Permeable-Phenotype (%) [3]: 64%
Population Mitotic Cells (%) [3]: 29%
Population Normal (%) [3]: 91%
Population Pyknosed Nuclei (%) [3]: 26%
Population Tubulin-Different-Phenotype (%) [3]: 98%
Total Cell Count [3]: 82
Population Apoptotic (%) [4]: 85%
Population Fragmented Nuclei (%) [4]: 13%
Population Healthy Nuclei (%) [4]: 47%
Population Hoechst High Intensity Objects (%) [4]: 5%
Population Membrane Permeable-Phenotype (%) [4]: 79%
Population Mitochondria Different-Phenotype (%) [4]: 100%
Population Mitotic Cells (%) [4]: 14%
Population Normal (%) [4]: 94%
Population Pyknosed Nuclei (%) [4]: 38%
Population Tubulin-Different-Phenotype (%) [4]: 100%
Total Cell Count [4]: 57
Population Apoptotic (%) [5]: 71%
Population Fragmented Nuclei (%) [5]: 18%
Population Healthy Nuclei (%) [5]: 60%
Population Hoechst High Intensity Objects (%) [5]: 13%
Population Membrane Permeable-Phenotype (%) [5]: 20%
Population Mitochondria Different-Phenotype (%) [5]: 89%
Population Mitotic Cells (%) [5]: 28%
Population Normal (%) [5]: 86%
Population Pyknosed Nuclei (%) [5]: 21%
Population Tubulin-Different-Phenotype (%) [5]: 79%
Total Cell Count [5]: 132
Population Apoptotic (%) [6]: 33%
Population Fragmented Nuclei (%) [6]: 20%
Population Healthy Nuclei (%) [6]: 51%
Population Hoechst High Intensity Objects (%) [6]: 10%
Population Membrane Permeable-Phenotype (%) [6]: 10%
Population Mitochondria Different-Phenotype (%) [6]: 78%
Population Mitotic Cells (%) [6]: 66%
Population Normal (%) [6]: 90%
Population Pyknosed Nuclei (%) [6]: 27%
Population Tubulin-Different-Phenotype (%) [6]: 82%
Total Cell Count [6]: 53
Population Apoptotic (%) [7]: 88%
Population Fragmented Nuclei (%) [7]: 23%
Population Healthy Nuclei (%) [7]: 36%
Population Membrane Permeable-Phenotype (%) [7]: 80%
Population Mitotic Cells (%) [7]: 11%
Population Pyknosed Nuclei (%) [7]: 39%
Total Cell Count [7]: 75
Population Apoptotic (%) [8]: 91%
Population Fragmented Nuclei (%) [8]: 8%
Population Healthy Nuclei (%) [8]: 48%
Population Hoechst High Intensity Objects (%) [8]: 9%
Population Membrane Permeable-Phenotype (%) [8]: 85%
Population Mitochondria Different-Phenotype (%) [8]: 100%
Population Mitotic Cells (%) [8]: 8%
Population Normal (%) [8]: 90%
Population Pyknosed Nuclei (%) [8]: 42%
Population Tubulin-Different-Phenotype (%) [8]: 100%
Total Cell Count [8]: 60
Population Apoptotic (%) [9]: 70%
Population Fragmented Nuclei (%) [9]: 23%
Population Healthy Nuclei (%) [9]: 56%
Population Hoechst High Intensity Objects (%) [9]: 10%
Population Membrane Permeable-Phenotype (%) [9]: 18%
Population Mitochondria Different-Phenotype (%) [9]: 83%
Population Mitotic Cells (%) [9]: 29%
Population Normal (%) [9]: 89%
Population Pyknosed Nuclei (%) [9]: 20%
Population Tubulin-Different-Phenotype (%) [9]: 77%
Total Cell Count [9]: 142
Population Apoptotic (%) [10]: 46%
Population Fragmented Nuclei (%) [10]: 22%
Population Healthy Nuclei (%) [10]: 59%
Population Hoechst High Intensity Objects (%) [10]: 12%
Population Membrane Permeable-Phenotype (%) [10]: 27%
Population Mitochondria Different-Phenotype (%) [10]: 72%
Population Mitotic Cells (%) [10]: 53%
Population Normal (%) [10]: 87%
Population Pyknosed Nuclei (%) [10]: 18%
Population Tubulin-Different-Phenotype (%) [10]: 74%
Total Cell Count [10]: 65
Population Apoptotic (%) [11]: 95%
Population Fragmented Nuclei (%) [11]: 26%
Population Healthy Nuclei (%) [11]: 15%
Population Hoechst High Intensity Objects (%) [11]: 14%
Population Membrane Permeable-Phenotype (%) [11]: 89%
Population Mitochondria Different-Phenotype (%) [11]: 100%
Population Mitotic Cells (%) [11]: 4%
Population Normal (%) [11]: 85%
Population Pyknosed Nuclei (%) [11]: 57%
Population Tubulin-Different-Phenotype (%) [11]: 100%
Total Cell Count [11]: 95
Population Apoptotic (%) [12]: 100%
Population Fragmented Nuclei (%) [12]: 13%
Population Healthy Nuclei (%) [12]: 37%
Population Hoechst High Intensity Objects (%) [12]: 16%
Population Membrane Permeable-Phenotype (%) [12]: 96%
Population Mitotic Cells (%) [12]: 0%
Population Normal (%) [12]: 83%
Population Pyknosed Nuclei (%) [12]: 49%
Total Cell Count [12]: 82

NC(=O)c1ccc2nc(-c3ccc(C4(N)CCC4)cc3)c(-c3ccccc3)n2n1 [BAY-1125976]
Population Apoptotic (%) [1]: 52%
Population Healthy Nuclei (%) [1]: 79%
Population Hoechst High Intensity Objects (%) [1]: 6%
Population Mitochondria Different-Phenotype (%) [1]: 19%
Population Mitotic Cells (%) [1]: 47%
Population Normal (%) [1]: 93%
Population Tubulin-Different-Phenotype (%) [1]: 46%
Total Cell Count [1]: 239
Population Apoptotic (%) [2]: 42%
Population Healthy Nuclei (%) [2]: 80%
Population Hoechst High Intensity Objects (%) [2]: 12%
Population Mitotic Cells (%) [2]: 57%
Population Normal (%) [2]: 87%
Population Tubulin-Different-Phenotype (%) [2]: 35%
Total Cell Count [2]: 109
Population Apoptotic (%) [3]: 66%
Population Healthy Nuclei (%) [3]: 92%
Population Mitochondria Different-Phenotype (%) [3]: 24%
Population Mitotic Cells (%) [3]: 33%
Population Tubulin-Different-Phenotype (%) [3]: 27%
Total Cell Count [3]: 210
Population Apoptotic (%) [4]: 20%
Population Healthy Nuclei (%) [4]: 88%
Population Hoechst High Intensity Objects (%) [4]: 4%
Population Mitochondria Different-Phenotype (%) [4]: 23%
Population Mitotic Cells (%) [4]: 80%
Population Normal (%) [4]: 95%
Population Tubulin-Different-Phenotype (%) [4]: 18%
Total Cell Count [4]: 165
Population Apoptotic (%) [5]: 42%
Population Healthy Nuclei (%) [5]: 76%
Population Hoechst High Intensity Objects (%) [5]: 5%
Population Mitochondria Different-Phenotype (%) [5]: 18%
Population Mitotic Cells (%) [5]: 57%
Population Normal (%) [5]: 94%
Population Tubulin-Different-Phenotype (%) [5]: 23%
Total Cell Count [5]: 273
Population Apoptotic (%) [6]: 44%
Population Healthy Nuclei (%) [6]: 77%
Population Hoechst High Intensity Objects (%) [6]: 8%
Population Mitochondria Different-Phenotype (%) [6]: 20%
Population Mitotic Cells (%) [6]: 55%
Population Normal (%) [6]: 91%
Population Tubulin-Different-Phenotype (%) [6]: 13%
Total Cell Count [6]: 124
Population Apoptotic (%) [7]: 33%
Population Hoechst High Intensity Objects (%) [7]: 1%
Population Mitochondria Different-Phenotype (%) [7]: 31%
Population Mitotic Cells (%) [7]: 66%
Population Normal (%) [7]: 98%
Population Tubulin-Different-Phenotype (%) [7]: 30%
Total Cell Count [7]: 258
Population Apoptotic (%) [8]: 7%
Population Healthy Nuclei (%) [8]: 87%
Population Hoechst High Intensity Objects (%) [8]: 5%
Population Mitochondria Different-Phenotype (%) [8]: 28%
Population Mitotic Cells (%) [8]: 92%
Population Normal (%) [8]: 94%
Population Tubulin-Different-Phenotype (%) [8]: 25%
Total Cell Count [8]: 213
